From ChEMBL document CHEMBL1123602, “Synthesis and biological properties of N3-(4-methoxyfumaroyl)-L-2,3-diaminopropanoic acid dipeptides, a novel group of antimicrobial agents” (1987)
Values after ≈ are worked out from the molar mass of the structure shown.

Assays:
Bacillus pumilus [1] = experiment: Antimicrobial activity against the strain of Bacillus pumilus(1697); type: functional
Outline: (§1)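 Agar dilution MIC on minimal agar Davis medium with 0.1% yeast extract and 0.1% casamino acids containing compound at 200 to 0.2 μg/mL (twofold steps). Cells at 10⁵ cfu/mL were loop-applied to the surface and incubated 24 h at 37 °C. Plates were read visually; MIC is the lowest concentration giving complete growth inhibition.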

Candida albicans [2] = experiment: Antifungal activity against Candida albicans ATCC 26278 strain in YNB medium after incorporation of 20 ug per disk.; type: functional
Outline: (§2)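 C. albicans disk diffusion. YNB medium with 1% glucose and 1% agar was seeded with 10⁴ cfu/mL cells from an overnight Sabouraud culture and poured into dishes. Water-dissolved peptide was loaded onto 6.35-mm paper disks, which were placed on the agar. Zones of inhibition were measured after 48 h at 30 °C.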

Staphylococcus aureus = experiment: Antimicrobial activity against the strain of Staphylococcus aureus (209P); type: functional; outline: as §1
Escherichia coli = experiment: Antimicrobial activity against the strain of Escherichia coli(ATCC 9637); type: functional; outline: as §1
Shigella sonnei [3] = experiment: Antimicrobial activity against the strain of Shigella sonnei(433); type: functional; outline: as §1
Candida albicans [4] = experiment: Antifungal activity against Candida albicans ATCC 26278 strain in YNB medium after incorporation of 10 ug per disk.; type: functional; outline: as §2
Candida albicans [5] = experiment: Antimicrobial activity against the strain of Candida albicans(AMB 25); type: functional
Outline: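 MIC by serial twofold dilution, 200 to 0.2 μg/mL, in YNB with 1% glucose. The inoculum was 10⁴ cfu/mL of an overnight culture grown in the same medium, incubated 48 h at 30 °C. Growth was read turbidimetrically; MIC is the lowest concentration giving complete growth inhibition.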

Candida albicans [6] = experiment: Antifungal activity against Candida albicans ATCC 26278 strain in medium after incorporation of 10 nmol of Met-Val dipeptide antagonist per disk.; type: functional
Outline: (§3)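 Disk diffusion with the antagonist (GlcNAc or dipeptide) applied to the same 6.35-mm disk as the FMDP dipeptide. Base layer is YNB with 1% glucose and 1% agar, seeded with 10⁴ cfu/mL C. albicans from an overnight Sabouraud culture. Peptides were dissolved in water. Inhibition zones were measured after 48 h at 30 °C.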

Candida albicans [7] = experiment: Antifungal activity against Candida albicans ATCC 26278 strain in medium after incorporation of 10 nmol of Leu-Met dipeptide antagonist per disk.; type: functional; outline: as §3
Candida albicans [8] = experiment: Antifungal activity against Candida albicans ATCC 26278 strain in medium after incorporation of 10 nmol of GlcNAc antagonist per disk.; type: functional; outline: as §3
Shigella sonnei [9] = experiment: Antibacterial activity against Shigella sonnei 433 strain in medium after incorporation of 10 nmol of Leu-Met dipeptide antagonist per disk.
Bacillus pumilus [10] = experiment: Antibacterial activity against Bacillus pumilus CCM 1697 strain in medium*after incorporation of 10 nmol of GlcNAc antagonist per disk.
Bacillus pumilus [11] = experiment: Antibacterial activity against Bacillus pumilus CCM 1697 strain in medium after incorporation of 10 nmol of Met-Val dipeptide antagonist per disk.
Bacillus pumilus [12] = experiment: Antibacterial activity against Bacillus pumilus CCM 1697 strain in medium after incorporation of 10 nmol of Leu-Met dipeptide antagonist per disk.
Shigella sonnei [13] = experiment: Antibacterial activity against Shigella sonnei 433 strain in medium after incorporation of 10 nmol of GlcNAc antagonist per disk.
Shigella sonnei [14] = experiment: Antibacterial activity against Shigella sonnei 433 strain in medium after incorporation of 10 nmol of Met-Val dipeptide antagonist per disk.
Candida albicans [15] = experiment: Activity against Candida albicans ATCC 26278 strain in YNB medium after incorporation of 20 ug per disk expressed as zone size; type: functional; outline: as §2
Candida albicans [16] = experiment: Activity against Candida albicans ATCC 26278 strain in YNB medium after incorporation of 10 ug per disk expressed as zone size; type: functional; outline: as §2

## CCC[C@H](N)C(=O)N[C@H](CNC(=O)/C=C/C(=O)OC)C(=O)O
Bacillus pumilus [1]
  MIC: 0.4 µg/mL (≈ 1.27 µM)
Candida albicans [2]
  Zone size: 42 mm
Staphylococcus aureus
  MIC: 12.5 µg/mL (≈ 39.6 µM)
Escherichia coli
  MIC: 100 µg/mL (≈ 317 µM)
Shigella sonnei [3]
  MIC: 3.12 µg/mL (≈ 9.89 µM)
Candida albicans [4]
  Zone size: 40 mm
Candida albicans [5]
  MIC: 0.4 µg/mL (≈ 1.27 µM)

## COC(=O)/C=C/C(=O)NC[C@@H](NC(=O)[C@@H](N)Cc1ccccc1)C(=O)O
Bacillus pumilus [1]
  MIC: 6.25 µg/mL (≈ 17.2 µM)
Staphylococcus aureus
  MIC: 100 µg/mL (≈ 275 µM)
Escherichia coli
  MIC: > 200 µg/mL
Shigella sonnei [3]
  MIC: 12.5 µg/mL (≈ 34.4 µM)
Candida albicans [5]
  MIC: 12.5 µg/mL (≈ 34.4 µM)

## Nc1nc(=O)[nH]cc1F [FLUCYTOSINE]
Candida albicans [2]
  Zone size: 39 mm
Candida albicans [4]
  Zone size: 35 mm

## COC(=O)/C=C/C(=O)NC[C@@H](N)C(=O)N[C@H](CNC(=O)/C=C/C(=O)OC)C(=O)O
Bacillus pumilus [1]
  MIC: > 200 µg/mL
Staphylococcus aureus
  MIC: > 200 µg/mL
Escherichia coli
  MIC: > 200 µg/mL
Shigella sonnei [3]
  MIC: > 200 µg/mL
Candida albicans [5]
  MIC: > 200 µg/mL

## COC(=O)/C=C/C(=O)NC[C@@H](N)C(=O)N[C@@H](Cc1ccc(O)cc1)C(=O)O
Bacillus pumilus [1]
  MIC: > 200 µg/mL
Staphylococcus aureus
  MIC: > 200 µg/mL
Escherichia coli
  MIC: > 200 µg/mL
Shigella sonnei [3]
  MIC: > 200 µg/mL
Candida albicans [5]
  MIC: 25 µg/mL (≈ 65.9 µM)

## COC(=O)/C=C/C(=O)NC[C@@H](NC(=O)[C@@H](N)CCCCN)C(=O)O
Bacillus pumilus [1]
  MIC: 100 µg/mL (≈ 290 µM)
Staphylococcus aureus
  MIC: > 200 µg/mL
Escherichia coli
  MIC: > 200 µg/mL
Shigella sonnei [3]
  MIC: > 200 µg/mL
Candida albicans [5]
  MIC: > 200 µg/mL

## COC(=O)/C=C/C(=O)NC[C@@H](N)C(=O)N[C@@H](CCSC)C(=O)O
Candida albicans [6]
  Zone size: 0 mm
Bacillus pumilus [1]
  MIC: > 200 µg/mL
Candida albicans [2]
  Zone size: 35 mm
Candida albicans [7]
  Zone size: 0 mm
Staphylococcus aureus
  MIC: > 200 µg/mL
Escherichia coli
  MIC: > 200 µg/mL
Shigella sonnei [3]
  MIC: > 200 µg/mL
Candida albicans [8]
  Zone size: 0 mm
Candida albicans [4]
  Zone size: 31 mm
Candida albicans [5]
  MIC: 1.56 µg/mL (≈ 4.49 µM)

## COC(=O)/C=C/C(=O)NC[C@@H](NC(=O)[C@@H](N)CCSC)C(=O)O
Bacillus pumilus [1]
  MIC: 3.12 µg/mL (≈ 8.98 µM)
Staphylococcus aureus
  MIC: 50 µg/mL (≈ 144 µM)
Escherichia coli
  MIC: 100 µg/mL (≈ 288 µM)
Shigella sonnei [3]
  MIC: 3.12 µg/mL (≈ 8.98 µM)
Candida albicans [5]
  MIC: 0.8 µg/mL (≈ 2.3 µM)

## CCCC[C@H](N)C(=O)N[C@H](CNC(=O)/C=C/C(=O)OC)C(=O)O
Shigella sonnei [9]
  Zone size: 11 mm
Bacillus pumilus [10]
  Zone size: 0 mm
Bacillus pumilus [11]
  Zone size: 0 mm
Bacillus pumilus [1]
  MIC: 0.4 µg/mL (≈ 1.21 µM)
Bacillus pumilus [12]
  Zone size: 0 mm
Staphylococcus aureus
  MIC: 25 µg/mL (≈ 75.9 µM)
Escherichia coli
  MIC: 100 µg/mL (≈ 304 µM)
Shigella sonnei [3]
  MIC: 3.12 µg/mL (≈ 9.47 µM)
Shigella sonnei [13]
  Zone size: 0 mm
Candida albicans [5]
  MIC: 0.8 µg/mL (≈ 2.43 µM)
Shigella sonnei [14]
  Zone size: 10 mm

## COC(=O)/C=C/C(=O)NC[C@@H](NC(=O)CN)C(=O)O
Bacillus pumilus [1]
  MIC: 25 µg/mL (≈ 91.5 µM)
Staphylococcus aureus
  MIC: > 200 µg/mL
Escherichia coli
  MIC: > 100 µg/mL
Shigella sonnei [3]
  MIC: 50 µg/mL (≈ 183 µM)
Candida albicans [5]
  MIC: 12.5 µg/mL (≈ 45.7 µM)

## C[C@@H]([C@H](N)C(=O)N[C@H](C(=O)O)[C@H]1O[C@@H](n2ccc(=O)[nH]c2=O)[C@H](O)[C@@H]1O)[C@H](O)c1ccc(O)cn1.C[C@@H]([C@H](N)C(=O)N[C@H](C(=O)O)[C@H]1O[C@H](n2cc(C=O)nc2O)[C@H](O)[C@@H]1O)[C@H](O)c1ccc(O)cn1
Candida albicans [15]
  Zone size: 28 mm
Candida albicans [16]
  Zone size: 25 mm

## Clc1ccccc1C(c1ccccc1)(c1ccccc1)n1ccnc1 [CLOTRIMAZOLE]
Candida albicans [2]
  Zone size: 21 mm
Candida albicans [4]
  Zone size: 17 mm

## COC(=O)/C=C/C(=O)NC[C@@H](N)C(=O)N[C@@H](C)C(=O)O
Bacillus pumilus [1]
  MIC: > 200 µg/mL
Staphylococcus aureus
  MIC: > 200 µg/mL
Escherichia coli
  MIC: > 200 µg/mL
Shigella sonnei [3]
  MIC: > 200 µg/mL
Candida albicans [5]
  MIC: 3.12 µg/mL (≈ 10.9 µM)

## COC(=O)/C=C/C(=O)NC[C@@H](NC(=O)[C@@H](N)Cc1ccc(O)cc1)C(=O)O
Bacillus pumilus [1]
  MIC: 12.5 µg/mL (≈ 32.9 µM)
Staphylococcus aureus
  MIC: 100 µg/mL (≈ 264 µM)
Escherichia coli
  MIC: > 200 µg/mL
Shigella sonnei [3]
  MIC: 25 µg/mL (≈ 65.9 µM)
Candida albicans [5]
  MIC: 50 µg/mL (≈ 132 µM)

## COC(=O)/C=C/C(=O)NC[C@@H](N)C(=O)N[C@@H](CC(C)C)C(=O)O
Bacillus pumilus [1]
  MIC: > 200 µg/mL
Staphylococcus aureus
  MIC: 100 µg/mL (≈ 304 µM)
Escherichia coli
  MIC: > 200 µg/mL
Shigella sonnei [3]
  MIC: > 200 µg/mL
Candida albicans [5]
  MIC: 3.12 µg/mL (≈ 9.47 µM)

## COC(=O)/C=C/C(=O)NC[C@@H](NC(=O)[C@@H](N)C(C)C)C(=O)O
Bacillus pumilus [1]
  MIC: 0.8 µg/mL (≈ 2.54 µM)
Staphylococcus aureus
  MIC: 12.5 µg/mL (≈ 39.6 µM)
Escherichia coli
  MIC: 100 µg/mL (≈ 317 µM)
Shigella sonnei [3]
  MIC: 1.56 µg/mL (≈ 4.95 µM)
Candida albicans [5]
  MIC: 1.56 µg/mL (≈ 4.95 µM)

## COC(=O)/C=C/C(=O)NC[C@@H](N)C(=O)NCC(=O)O
Bacillus pumilus [1]
  MIC: > 200 µg/mL
Staphylococcus aureus
  MIC: > 200 µg/mL
Escherichia coli
  MIC: > 200 µg/mL
Shigella sonnei [3]
  MIC: > 200 µg/mL
Candida albicans [5]
  MIC: > 200 µg/mL

## COC(=O)/C=C/C(=O)NC[C@@H](NC(=O)[C@H](C)N)C(=O)O
Bacillus pumilus [1]
  MIC: 1.56 µg/mL (≈ 5.43 µM)
Staphylococcus aureus
  MIC: 50 µg/mL (≈ 174 µM)
Escherichia coli
  MIC: 100 µg/mL (≈ 348 µM)
Shigella sonnei [3]
  MIC: 3.12 µg/mL (≈ 10.9 µM)
Candida albicans [5]
  MIC: 0.8 µg/mL (≈ 2.78 µM)

## COC(=O)/C=C/C(=O)NC[C@@H](N)C(=O)O
Bacillus pumilus [1]
  MIC: > 200 µg/mL
Staphylococcus aureus
  MIC: > 200 µg/mL
Escherichia coli
  MIC: > 200 µg/mL
Shigella sonnei [3]
  MIC: > 200 µg/mL
Candida albicans [5]
  MIC: > 200 µg/mL

## CCC[C@H](NC(=O)[C@H](N)CNC(=O)/C=C/C(=O)OC)C(=O)O
Bacillus pumilus [1]
  MIC: > 200 µg/mL
Staphylococcus aureus
  MIC: 100 µg/mL (≈ 317 µM)
Escherichia coli
  MIC: > 200 µg/mL
Shigella sonnei [3]
  MIC: > 200 µg/mL
Candida albicans [5]
  MIC: 6.25 µg/mL (≈ 19.8 µM)

## COC(=O)/C=C/C(=O)NC[C@@H](NC(=O)[C@@H](N)CC(C)C)C(=O)O
Candida albicans [6]
  Zone size: 0 mm
Bacillus pumilus [1]
  MIC: 1.56 µg/mL (≈ 4.74 µM)
Candida albicans [2]
  Zone size: 41 mm
Candida albicans [7]
  Zone size: 0 mm
Staphylococcus aureus
  MIC: 12.5 µg/mL (≈ 38 µM)
Escherichia coli
  MIC: 100 µg/mL (≈ 304 µM)
Shigella sonnei [3]
  MIC: 1.56 µg/mL (≈ 4.74 µM)
Candida albicans [8]
  Zone size: 0 mm
Candida albicans [4]
  Zone size: 39 mm
Candida albicans [5]
  MIC: 0.8 µg/mL (≈ 2.43 µM)

## Clc1ccc(COC(Cn2ccnc2)c2ccc(Cl)cc2Cl)c(Cl)c1 (stereo unspecified) [MICONAZOLE]
Candida albicans [15]
  Zone size: 32 mm
Candida albicans [16]
  Zone size: 27 mm

## COC(=O)/C=C/C(=O)NC[C@@H](N)C(=O)N[C@@H](Cc1ccccc1)C(=O)O
Bacillus pumilus [1]
  MIC: > 200 µg/mL
Staphylococcus aureus
  MIC: > 200 µg/mL
Escherichia coli
  MIC: > 200 µg/mL
Shigella sonnei [3]
  MIC: > 200 µg/mL
Candida albicans [5]
  MIC: 1.56 µg/mL (≈ 4.29 µM)

## COC(=O)/C=C/C(=O)NC[C@@H](N)C(=O)N[C@H](C(=O)O)C(C)C
Bacillus pumilus [1]
  MIC: > 200 µg/mL
Staphylococcus aureus
  MIC: 100 µg/mL (≈ 317 µM)
Escherichia coli
  MIC: > 200 µg/mL
Shigella sonnei [3]
  MIC: > 200 µg/mL
Candida albicans [5]
  MIC: 6.25 µg/mL (≈ 19.8 µM)
